Bioassay records as filed in PubChem.
thrombin 1536 = blocks human thrombin protease activity. inhibition, % at 5 µM. alpha-thrombin, Boc-VPR-AMC fluorogenic substrate cleavage. 0.26% of 220,000 active. AID 1046;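 active = inhibition at or above 40%; inactive = inhibition below 40%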;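 note: 0% = enzyme with no compound and 100% = wells without enzyme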
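System – human alpha-thrombin · Medium – pH 7.5 Tris (50 mM) with NaCl 150 mM, Tween 20 0.05% · Compound – single-point dosing at 5 µM, 0.2% DMSO · Incubation – enzyme reaction carried out at room temperature · Technique – fluorescence of released AMC, ex 355 nm, em 460 nm · Read-out basis – % inhibition of thrombin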
FXIa inh = inhibitors of human coagulation factor XIa; P03951; purified FXIa, Boc-Glu-Ala-Arg-AMC fluorogenic substrate; AID 798; inhibition, % at 5 µM; 0.14% of 220,000 active;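 active = inhibition of at least 40%; inactive = inhibition below 40%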;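 note: fluorescence of freed AMC excited at 355 nm; 0% = enzyme without compound and 100% = no enzyme blank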
Furin inhibitor = human furin inhibition. inhibition, % at 20 µM or 30 µM. 0.061% of 220,000 active. AID 463115. purified furin, fluorogenic substrate cleavage; in the data active = inhibition above about 25%
hK5 inh = inhibitors of human kallikrein 5; AID 873; 0.59% of 210,000 active; inhibition, % at 5 µM; recombinant hK5, fluorogenic AMC substrate cleavage;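 active = inhibition of 40% or more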;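 note: 0% = enzyme controls without compound and 100% = no-enzyme blanks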
Target sequence (Q9Y337 67-293 limits assumed): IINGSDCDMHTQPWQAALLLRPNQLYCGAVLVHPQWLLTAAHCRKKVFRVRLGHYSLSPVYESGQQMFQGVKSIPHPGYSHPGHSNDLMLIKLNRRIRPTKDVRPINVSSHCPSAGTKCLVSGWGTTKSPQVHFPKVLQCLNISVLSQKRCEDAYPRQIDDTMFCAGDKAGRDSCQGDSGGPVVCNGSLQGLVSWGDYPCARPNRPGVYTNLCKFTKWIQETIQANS
FXIIa inh = inhibitors of human coagulation factor XIIa; P00748; purified FXIIa, Boc-QGR-AMC fluorogenic substrate, 2 h; inhibition, % at 5 µM; 0.3% of 220,000 active; AID 800; in the data active = inhibition above about 40%;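 note: 0% = enzyme with no compound and 100% = blank without enzyme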
Active calls of the source: *. The list is not random: actives were taken first. Their share in the collection is about 1.1%.

How did S=c1[nH]nc(CCCc2n[nH]c(=S)o2)o1 do in these assays?
thrombin 1536: 2; FXIa inh: 0; Furin inhibitor: -12; hK5 inh: 0; FXIIa inh: -1

Results for COc1cccc(C(=O)OCCN2CCOCC2)c1 ?
thrombin 1536: -3; FXIa inh: 51*; Furin inhibitor: -11; hK5 inh: 36; FXIIa inh: 32

Results for CCn1c(COc2cc(C)ccc2C(C)C)nnc1SCC(=O)Nc1nccs1 ?
thrombin 1536: -8; FXIa inh: -5; Furin inhibitor: -14; hK5 inh: -9; FXIIa inh: 4

Results for O=C(COc1ccc(Cl)cc1Cl)NC(=O)N1CCOCC1 ?
thrombin 1536: -6; FXIa inh: -6; Furin inhibitor: 36*; hK5 inh: -7; FXIIa inh: 5

Results for CC(=O)C1=C(C)NC(C)=C(C(C)=O)C1c1cccs1 ?
thrombin 1536: 14; FXIa inh: 27; Furin inhibitor: -6; hK5 inh: 79*; FXIIa inh: 2

How did Cc1ccc(S(=O)(=O)/N=C/c2ccco2)cc1 do in these assays?
thrombin 1536: 104*; FXIa inh: 5; Furin inhibitor: -29; hK5 inh: 87*; FXIIa inh: 31

How did Cc1sc2ncnc(OCC(=O)NC3CCS(=O)(=O)C3)c2c1C (stereo not given) do in these assays?
thrombin 1536: 29; FXIa inh: 20; Furin inhibitor: -6; hK5 inh: 103*; FXIIa inh: 24

How did COc1ccc(C2C(C(C)=O)=C(O)C(=O)N2c2nccs2)cc1OC (stereo not given) do in these assays?
thrombin 1536: 23; FXIa inh: 11; Furin inhibitor: -6; hK5 inh: 57*; FXIIa inh: 50*

Results for CCn1c(C)nc2cc(C(=O)NNC(=S)Nc3ccccc3OC)ccc21 ?
thrombin 1536: 5; FXIa inh: 2; Furin inhibitor: -17; hK5 inh: -11; FXIIa inh: 6

How did Cc1cc(C)cc(NC(=O)CSc2nnc(-c3ccccc3C)o2)c1 do in these assays?
thrombin 1536: 17; FXIa inh: 6; Furin inhibitor: -14; hK5 inh: 54*; FXIIa inh: -5

Results for CCc1sc(C(=O)Nc2ccc(F)cc2C)cc1C ?
thrombin 1536: -7; FXIa inh: -5; Furin inhibitor: -11; hK5 inh: -2; FXIIa inh: 4

How did Cc1ccc(S(=O)(=O)Nn2c(C)nnc2-n2nc(C)cc2C)cc1 do in these assays?
thrombin 1536: -5; FXIa inh: 4; Furin inhibitor: -21; hK5 inh: 0; FXIIa inh: 6

What do the screens show for `Cc1ccc(NC(=O)c2ccc(OC(=O)COc3ccc(Cl)cc3C)cc2)cc1`?
thrombin 1536: -9; FXIa inh: 5; Furin inhibitor: -22; hK5 inh: -12; FXIIa inh: 5

How did Clc1ccc(CON/C=N/c2ncnc3sccc23)cc1 do in these assays?
thrombin 1536: 24; FXIa inh: 8; Furin inhibitor: -16; hK5 inh: 78*; FXIIa inh: 13

Results for COC(=O)C1=CNC=C(C(=O)OC)C1c1ccc(C(=O)OC)cc1 ?
thrombin 1536: -8; FXIa inh: -6; Furin inhibitor: -29; hK5 inh: -20; FXIIa inh: 7

How did COC(=O)c1ccc(COC(=O)c2ccc(SC)cc2OC)cc1 do in these assays?
thrombin 1536: -3; FXIa inh: 2; Furin inhibitor: -12; hK5 inh: -5; FXIIa inh: -1

How did CCN(CC)C(=O)c1ccc(NS(=O)(=O)c2ccc(/C=C/C(=O)O)cc2)cc1 do in these assays?
FXIa inh: 29; Furin inhibitor: 17; hK5 inh: 44*; FXIIa inh: 23

What do the screens show for `Clc1ccccc1-c1nc(-c2ccncc2)no1`?
thrombin 1536: 0; FXIa inh: 1; Furin inhibitor: -10; hK5 inh: -3; FXIIa inh: 11

Results for Nc1nc(SCC(=O)NC2CCCC2)[nH]c(=O)c1-c1ccccc1 ?
thrombin 1536: -9; FXIa inh: -6; Furin inhibitor: -19; hK5 inh: -14; FXIIa inh: -16

How did COc1ccc(CNC(=O)c2cc3c(=O)n4ccccc4nc3n(Cc3ccco3)c2=N)cc1 do in these assays?
Furin inhibitor: -22

Results for O=C(NCCSc1ccccc1)c1ccc(Br)cc1 ?
thrombin 1536: -8; FXIa inh: -2; Furin inhibitor: -22; hK5 inh: -6; FXIIa inh: 11

How did CCN1CCN(C2=CC3=CC(=C(C#N)C#N)CCC3CC2)CC1 (stereo not given) do in these assays?
thrombin 1536: 15; FXIa inh: 10; Furin inhibitor: 28*; hK5 inh: 6; FXIIa inh: 17

What do the screens show for `COc1cc(/C=N/NC(=O)C(=O)Nc2ccccn2)ccc1O`?
thrombin 1536: 29; FXIa inh: 12; Furin inhibitor: -1; hK5 inh: 70*; FXIIa inh: 4

What do the screens show for `COC(=O)Cc1ccc(NC(=S)NC2CC2)cc1`?
thrombin 1536: -11; FXIa inh: -2; Furin inhibitor: -11; hK5 inh: -1; FXIIa inh: 5

How did Cc1c(C(=O)c2ccccc2)c(=O)n(C)c(=O)n1C do in these assays?
thrombin 1536: -3; FXIa inh: -2; Furin inhibitor: -18; FXIIa inh: -95

How did CC(=O)NC(C)c1ccc(Cl)c(Cl)c1 (stereo not given) do in these assays?
thrombin 1536: 16; FXIa inh: 14; Furin inhibitor: -11; hK5 inh: 68*; FXIIa inh: 0

What do the screens show for `CN(C)CCCNc1ncnc2sc(-c3ccccc3)cc12`?
thrombin 1536: 95*; FXIa inh: 0; Furin inhibitor: -31; hK5 inh: 0; FXIIa inh: 7

How did COCCN(C(=O)C1CC1)c1nnc(-c2ccc(C)cc2)s1 do in these assays?
thrombin 1536: 1; FXIa inh: 34; Furin inhibitor: -5; hK5 inh: -4; FXIIa inh: 64*

What do the screens show for `Cc1ccc(Cn2c(=N)c(C(=O)NCc3ccco3)cc3c(=O)n4ccccc4nc32)cc1`?
thrombin 1536: 20; FXIa inh: 13; Furin inhibitor: -24; hK5 inh: 41*; FXIIa inh: 19

Results for O=C(NNc1cc(Cl)ccc1Cl)c1cccs1 ?
thrombin 1536: 35; FXIa inh: 24; Furin inhibitor: -8; hK5 inh: 55*; FXIIa inh: 18

What do the screens show for `CCSc1ccccc1C(=O)NCCCn1ccnc1`?
thrombin 1536: 3; FXIa inh: -5; Furin inhibitor: -18; hK5 inh: 43*; FXIIa inh: 20

How did CCOC(=O)c1sc(NC(=O)/C=C/c2cnn(C)c2C)c(C(=O)OCC)c1C do in these assays?
thrombin 1536: 47*; FXIa inh: 0; Furin inhibitor: -16; hK5 inh: 9; FXIIa inh: 6
